Source: PubChem BioAssay (Broad Institute)
An excerpt weighted towards active compounds, which were near 2.1% of everything screened.
GSIS activator: primary screen for activators of insulin secretion dependent on glucose, INS-1E cells, GLuc reporter luminescence | INS-1E GLuc reporter insulin secretion, 2-3 h | activation, % at 16.6 µM | 370,000 compounds, 0.61% hits | AID 743287;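 active = lowest replicate activation of at least 40%, so every replicate reaches that level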;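 also: 0% = median of neutral control wells and 100% = median of IBMX positive control wells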
EWS-Fli inh: inhibitors of EWS/Fli oncoprotein transcriptional activity | A673 NR0B1-luciferase reporter, viability-normalised | inhibition, % at 12.6 µM | 350,000 compounds, 0.67% hits | AID 651661;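 active = mean inhibition of at least 50% after viability correction, with every replicate also passing that limit; inconclusive = mean reaches 50% but only one of two replicates passes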;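 also: firefly luciferase signal divided by Alamar Blue viability fluorescence both relative to DMSO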
PAX8 reporter: PAX8 transcriptional activity inhibition. RMG-I TPO-luciferase reporter, SteadyGlo, 24 h. inhibition, % at 12.6 µM. 360,000 compounds, 1.2% hits;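 active = mean replicate inhibition at least 60% with every replicate also reaching 60%; inconclusive = only one of the two criteria is met; inactive = mean below 60% and not all replicates reaching 60%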;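 also: luciferase light reporting Pax8 driven TPO promoter activity; plate controls were median of neutral control wells for no effect and mitoxantrone controls for full effect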
Xi reactivation: reactivates the inactive X chromosome in mouse fibroblasts; XiGFP mouse fibroblasts, % GFP-positive cells imaging, 3 d; cells co-treated with 5-aza-dC sensitizer; scaled so ellipticine positive control = 100%; activation, % at 7.58 µM; 360,000 compounds, 0.055% hits;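 active = mean normalized replicate activation at least 10% and every replicate at or above 10%; inconclusive = only one of the two criteria met; inactive = mean below 10% and not all replicates reach 10%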;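 also: 0% = median of on-plate neutral control wells and 100% = ellipticine 6 µM median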
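System: 68-5-11 XiGFP fibroblast line | Buffer or medium: DMEM containing 5-aza-dC | Compound: Single point | Times: Compounds 3 days, fix/stain 15 min at room temperature | Benchmarks: Positive control ellipticine, 6 µM final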
MLL AF4-AF9 inh: MLL-AF4/AF9 protein interaction inhibition | AID 651704 | P42568 | 350,000 compounds, 0.47% hits | inhibition, % at 10 µM | AlphaScreen, biotin-AF4 peptide binding to FLAG-AF9;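 active = every replicate reaching a set inhibition limit, whatever the replicate mean, cut at about 25% in these data; inconclusive = mean inhibition reaches that limit but some replicates miss it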;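 also: 0% = plate neutral control median and 100% = total signal loss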
Target sequence (P42568 whole entry, looked up): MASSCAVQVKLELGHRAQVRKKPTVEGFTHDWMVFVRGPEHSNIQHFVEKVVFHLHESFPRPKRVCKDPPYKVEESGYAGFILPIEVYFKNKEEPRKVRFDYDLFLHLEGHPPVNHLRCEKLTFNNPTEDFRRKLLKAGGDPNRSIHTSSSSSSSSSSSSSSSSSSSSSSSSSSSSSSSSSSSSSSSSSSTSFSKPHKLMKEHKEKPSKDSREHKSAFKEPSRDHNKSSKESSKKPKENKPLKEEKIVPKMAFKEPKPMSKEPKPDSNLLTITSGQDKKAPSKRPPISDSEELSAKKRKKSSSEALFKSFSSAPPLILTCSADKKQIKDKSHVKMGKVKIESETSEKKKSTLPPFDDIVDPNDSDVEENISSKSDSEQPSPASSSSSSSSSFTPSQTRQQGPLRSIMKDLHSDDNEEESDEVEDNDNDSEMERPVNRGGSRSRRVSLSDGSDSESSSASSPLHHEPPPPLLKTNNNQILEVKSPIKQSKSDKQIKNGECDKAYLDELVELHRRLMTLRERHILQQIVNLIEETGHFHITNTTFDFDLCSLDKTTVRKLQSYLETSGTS
PGC1a acetyl inh: lowers PGC1a acetylation signal in U2OS cells | AlphaScreen anti-acetyl-lysine; with virally co-expressed GCN5 acetyltransferase | inhibition, % at 15.6 µM | 350,000 compounds, 0.17% hits;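 active = every replicate shows inhibition of at least 40%; inconclusive = mean inhibition at least 40% but some replicate below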;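 also: 0% = neutral control wells and 100% = positive control wells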
* = called active by the depositor; ? = inconclusive; / = no result given.

SMILES | GSIS activator | EWS-Fli inh | PAX8 reporter | Xi reactivation | MLL AF4-AF9 inh | PGC1a acetyl inh
C[C@H]1CN([C@@H](C)CO)C(=O)Cc2cc(NC(=O)Nc3ccc(C(F)(F)F)cc3)ccc2O[C@@H]1CN(C)S(=O)(=O)c1cccs1 | -42 | -7 | 17 | 0 | 0 | -11
CCOc1ccc(NC(=O)c2ccccn2)cc1 | 16 | 78* | 65* | 0 | 8 | /
O=C(Nc1cccc(C(F)(F)F)c1)Nc1ccc(N2CCCC2)c(S(=O)(=O)Nc2ccccc2Cl)c1 | -29 | / | 90* | 1 | / | /
COc1ccc(S(=O)(=O)N(C)C[C@@H]2Oc3ccc(NC(=O)C4CC4)cc3C(=O)N([C@H](C)CO)C[C@H]2C)cc1 | 3 | 16 | 19 | -1 | 1 | 8
COc1ccc(C=C2c3ccccc3C(=O)c3ccccc32)c(OC)c1 | 9 | 52* | 59 | 1 | 11 | -18
Cc1noc(C)c1NC(=O)Nc1ccc2c(c1)C(=O)N([C@@H](C)CO)C[C@@H](C)[C@H](CN(C)S(C)(=O)=O)OCCCC[C@@H](C)O2 | 4 | / | -16 | 1 | -2 | -3
C[C@H]1CN([C@@H](C)CO)C(=O)c2cccc(NC(=O)c3ccc(-c4nccs4)cc3)c2O[C@H]1CN(C)Cc1ccc(-c2ccccc2)cc1 | -24 | 13 | 63* | -1 | 2 | 23
C[C@@H]1CN([C@H](C)CO)C(=O)c2cc(NC(=O)Nc3ccc(F)cc3)ccc2O[C@@H](C)CCCCO[C@@H]1CN(C)Cc1ccncc1 | -15 | 7 | 3 | 0 | / | 9
COc1ccc(C(O)c2nccc3cc(OC)c(OC)cc23)cc1OC (centres undefined) | 83* | 14 | -11 | 0 | 1 | 0
CO[C@H]1CN(C)C(=O)c2ccc(NC(=O)C3CCC3)cc2OC[C@H](C)N(CC2CCCCC2)C[C@H]1C | -20 | 1 | -18 | -1 | / | -5
CCCc1c(C)c2ccc(OCC(C)=O)cc2oc1=O | 51* | / | / | / | / | -4
C[C@@H]1CN([C@H](C)CO)C(=O)c2cc(NS(=O)(=O)c3ccc(Cl)cc3)ccc2O[C@@H](C)CCCCO[C@@H]1CN(C)S(=O)(=O)c1ccc(Cl)cc1 | 25 | -14 | 43 | 0 | / | 2
Nc1nc(NCc2ccccc2Cl)n(-c2ccccc2)n1 | 17 | -1 | -12 | 0 | -1 | /
CN1C(=O)c2cc(NC(=O)Nc3ccc(F)cc3)ccc2OC[C@@H]2O[C@@H](CC(=O)NC3CCC3)CC[C@@H]21 | 5 | 3 | 50 | 0 | 0 | 3
COc1cc2c(cc1NC(=O)c1ccccc1-c1ccccc1C(=O)O)-c1ccccc1C2 | -14 | 7 | 20 | 0 | -1 | 3
O=C(NCCc1ccccc1)C(c1cccs1)N(C(=O)CCl)c1ccc(Cl)cc1 (centres undefined) | 14 | / | 111* | 1 | -12 | /
O=C(Cc1cccnc1)N[C@H]1CC[C@H](CCNS(=O)(=O)c2ccccc2Cl)O[C@@H]1CO | -7 | / | / | 0 | 2 | 6
COc1ccccc1CNC(=O)C[C@H]1CC[C@@H]2[C@H](COC[C@H](O)CN2C(=O)Nc2ccc(C(F)(F)F)cc2)O1 | -26 | 0 | 18 | 0 | 0 | -9
COC(=O)c1nnn(-c2ccccc2)c1N | / | / | / | / | / | 3
C[C@H](CO)N1C[C@H](C)[C@@H](CN(C)S(=O)(=O)c2ccc(Cl)cc2)OCc2cnnn2CCCC1=O | 3 | -1 | 4 | 0 | -2 | 5
CO[C@H]1CN(C)C(=O)c2cc(NS(C)(=O)=O)ccc2OC[C@H](C)N(CC2CC2)C[C@H]1C | 7 | -2 | 5 | 0 | -1 | -4
C[C@@H]1CCCCO[C@H](CN(C)C(=O)C2CCCCC2)[C@H](C)CN([C@H](C)CO)C(=O)c2cc(NS(=O)(=O)c3ccc(Cl)cc3)ccc2O1 | -2 | 17 | 67* | 0 | 5 | -3
O=C(C[C@@H]1C[C@@H]2c3cc(NS(=O)(=O)c4ccc(F)cc4)ccc3O[C@@H]2[C@@H](CO)O1)NCc1ccc(Oc2ccccc2)cc1 | -22 | 36 | 106* | 0 | 3 | -7
CC1(C)CC(N2CCCC2)=CC(=[N+]2CCCCCC2)C1 | -25 | 3 | 79* | 0 | 2 | /
CN(C)Cc1cc2ccccc2c2c1COC2 | -12 | 11 | 15 | 0 | 32* | -2
SMILES | GSIS activator | EWS-Fli inh | PAX8 reporter | Xi reactivation | MLL AF4-AF9 inh | PGC1a acetyl inh
C[C@@H]1CN([C@H](C)CO)C(=O)Cc2cc(NC(=O)Cc3ccccc3)ccc2O[C@H]1CN(C)Cc1ccc(Cl)c(Cl)c1 | -21 | 5 | -53 | 0 | -1 | 5
CCCNC(=O)N1CC2(C1)[C@@H](c1ccccc1)[C@@H](CO)N2C(=O)C1CC1 | 3 | 4 | -3 | 0 | -2 | 5
COc1ccc(CC(=O)c2ccc(OC)c(OC)c2)cc1 | 71* | -11 | -37 | 0 | 7 | /
COc1ccc(CCNC(=O)COC(=O)c2cncc(Br)c2)cc1OC | 56* | -4 | -2 | 0 | 0 | 9
COc1ccc(CN(C)C[C@H]2OCCCC[C@@H](C)Oc3ccc(NS(=O)(=O)c4ccc(OC)cc4)cc3C(=O)N([C@H](C)CO)C[C@H]2C)cc1 | -15 | / | 13 | 0 | 0 | 3
COc1ccc(NC(=O)N(C)C[C@H]2Oc3c(cccc3N(C)C)C(=O)N([C@H](C)CO)C[C@H]2C)cc1 | 0 | -10 | -21 | -1 | -1 | -7
CN1c2ccc(C3=CCCCC3)cc2[C@H]2[C@H](CCN2C(=O)C2CCC2)[C@@H]1CO | 2 | 0 | 69* | 1 | 20 | 9
CCN1CCC(O)(/C=C/c2ccc(C(C)C)cc2)C(C(=O)/C=C/c2ccc(C(C)C)cc2)C1 (centres undefined) | 24 | 56* | 64* | 0 | ? | /
C[C@@H]1CN([C@H](C)CO)C(=O)c2cc(NC(=O)Cc3ccccc3)ccc2O[C@@H](C)CCCCO[C@H]1CN(C)Cc1ccc(C(F)(F)F)cc1 | -12 | 32 | 80* | 0 | / | 11
Cc1cccc(C)c1OCCNC(=O)C(=O)NCc1ccco1 | 0 | 56* | 7 | 0 | -1 | /
Cc1cc(NC(=O)c2cc(-c3cccc(Cl)c3)on2)no1 | 125* | / | / | / | / | -3
CCc1ccc(OCC(=O)NC(NC(=S)Nc2ccc(Cl)cc2)C(Cl)(Cl)Cl)cc1 (centres undefined) | -31 | 19 | 82* | 0 | 1 | /
Cc1cccc(Cn2ccc(-c3ccc(Cl)cc3)c(C#N)c2=O)c1 | 95* | / | / | / | / | 7
CC(=O)N1[C@H](CO)[C@H](c2ccccc2)C12CN(C(=O)c1cnccn1)C2 | 2 | -3 | / | 0 | -2 | 4
Cc1ccc2[nH]c(C)c(CC(=O)O)c2c1 | / | / | / | / | / | 9
COc1cc(C2Oc3ccccc3C=C2[N+](=O)[O-])cc(OC)c1OC (centres undefined) | -30 | 52* | -6 | 6 | 19 | 5
